This note sets out measurements from ChEMBL document CHEMBL4184212, “Design, synthesis and evaluation against Chikungunya virus of novel small-molecule antiviral agents” (Bioorg Med Chem, 2018).

The nature of data set [1]: Cytotoxicity against African green monkey Vero cells assessed as decrease in cell viability after 5 days by MTS/PMS method. The settings on record: chlorocebus sabaeus. The format is cell-based. The method, boiled down: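 Uninfected Vero cells in MEM Rega-3 with 2% FBS were treated with compound alongside the antiviral assay. Metabolic activity was read by MTS/PMS, and wells were checked microscopically for morphology changes. CC50 is the concentration reducing metabolic activity by 50%, found by logarithmic interpolation. Values are the mean of ≥3 independent experiments.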

Data set [2] in a line: Selectivity index, ratio of CC50 for African green monkey Vero cells to EC50 for Chikungunya virus Indian Ocean 889 infected in African green monkey Vero cells. The format is toxicity. The settings on record: read-out: Ratio CC50/EC50.
Data set [3] relates to Chikungunya virus. As to the kind of experiment: Antiviral activity against Chikungunya virus Indian Ocean 889 infected in African green monkey Vero cells assessed as inhibition of virus-induced cytopathic effect after 5 days by MTS/PMS method. The format is functional, organism-based. The settings on record: Indian Ocean 889, Vero, 120 h. (In general: Protection from cytopathic effect is a common read-out in antiviral testing.)

The CC50 is the concentration giving 50% cytotoxicity. As a reminder, the EC50 is the midpoint of the concentration-response curve. For orientation: EC90 means the concentration at which the effect reaches the 90% level. `COc1ccc(/C(C)=N/NC(=O)[C@@H]2C[C@H]2c2ccccc2)cc1`: the CC50 at 120 h in data set [1] came out at 72 µM. The selectivity ratio in data set [2] turned out to be 13. In data set [3], the EC50 is 5.6 µM and the EC90 came to 12 µM.
On the same counts, the results for `C/C(=N\NC(=O)[C@@H]1C[C@H]1c1ccccc1)c1ccc(C2CCCCC2)cc1` are 101 µM, 3.1, 32 µM and 44 µM.
In the case of `CCOc1ccc(/C=N/NC(=O)/C=C/c2ccc(C(C)(C)C)cc2)cc1OCC`, the CC50 at 120 h in data set [1] was determined as 101 µM. Further, in data set [2], the selectivity ratio is 32. Besides, the EC90 in data set [3] turned out to be 11 µM.
With `C/C(=N\NC(=O)/C=C/c1ccccc1)c1ccc(C2CCCCC2)cc1`, in data set [3], the EC50 is more than 289 µM and the EC90 was more than 289 µM.
In the case of `CC(C)c1ccc(/C=N/NC(=O)/C=C/c2ccc(C(C)(C)C)cc2)cc1`, the CC50 at 120 h in data set [1] came out at 7.4 µM. For the same molecule, the selectivity ratio in data set [2] was found to be 3.5. For the same molecule, the EC50 in data set [3] is 2.1 µM.
For `CC(C)(C)c1ccc(/C=C/C(=O)NCc2ccc(C(F)(F)F)cc2)cc1`, in data set [1], the CC50 at 120 h amounted to 115 µM. The selectivity ratio in data set [2] was 0.9. Moreover, in data set [3], the EC50 worked out at 125 µM and the EC90 came out at 47.9 µM.
As for `Cc1ccc(/C=N/NC(=O)[C@@H]2C[C@H]2c2ccc(C(C)(C)C)cc2)cc1`, the EC50 in data set [3] was determined as 6.6 µM.
On to `Cc1ccc(/C=N/NC(=O)/C=C/c2ccc(C(C)(C)C)cc2)cc1`, for which the CC50 at 120 h in data set [1] is 124 µM. In addition, in data set [2], the selectivity ratio worked out at 21.4. In addition, in data set [3], the EC50 came to 5.8 µM and the EC90 came to 10 µM.
With `CC(C)(C)c1ccc(/C=C/C(=O)N/N=C/c2ccc([N+](=O)[O-])cc2)cc1`, in data set [3], the half-maximal effective concentration (EC50) was more than 285 µM and the EC90 was more than 285 µM.
Take `O=C(/C=C/c1ccccc1)NCc1ccc(-c2ccccc2)cc1`: in data set [3], the EC50 was more than 319 µM and the EC90 is more than 319 µM.
`CC(C)(C)c1ccc(/C=C/C(=O)NCc2ccc(-c3ccccc3)cc2)cc1`: the CC50 at 120 h in data set [1] is 4.3 µM. Besides, in data set [3], the EC50 is 2.9 µM and the EC90 is more than 271 µM.
For the molecule `C/C(=N\NC(=O)/C=C/c1ccc(C(C)(C)C)cc1)c1ccc(C2CCCCC2)cc1`, in data set [3], the EC50 is more than 248 µM and the EC90 is more than 248 µM.
Regarding `C/C(=N\NC(=O)CCc1ccc(C(C)(C)C)cc1)c1ccc(C2CCCCC2)cc1`, in data set [3], the EC50 was more than 82.4 µM and the EC90 was more than 82.4 µM.
On to `O=C(CCc1ccccc1)N/N=C/c1ccc(C2CCCCC2)cc1`, for which, in data set [3], the EC50 was more than 96 µM and the EC90 is more than 96 µM.
As to `CC(C)(C)c1ccc(/C=C/C(=O)N/N=C/c2ccc(O)cc2)cc1`, in data set [1], the CC50 at 120 h was found to be 7.3 µM.
On the same count and under the same terms, then `CC(C)(C)c1ccc(/C=C/C(=O)N/N=C/c2ccc(-c3ccccc3)cc2)cc1`, with 20.1 µM.
`CC(C)(C)c1ccc(/C=C/C(=O)N/N=C/c2ccccc2)cc1`: the CC50 at 120 h in data set [1] was found to be 22.1 µM. Besides, the selectivity ratio in data set [2] stood at 3.8. Also, in data set [3], the EC50 came out at 5.8 µM and the EC90 is 87.5 µM.
With `CCOc1ccc(/C=N/NC(=O)CCc2ccc(C(C)(C)C)cc2)cc1OCC`, in data set [3], the EC50 is more than 11 µM and the EC90 is more than 11 µM.
`CCOc1ccc(/C=N/NC(=O)CCc2ccccc2)cc1OCC`: in data set [3], the EC50 is more than 294 µM and the EC90 is more than 294 µM.
`CC(C)(C)c1ccc([C@@H]2C[C@H]2C(=O)N/N=C/c2ccc(O)cc2)cc1`: in data set [3], the EC50 came to 2.7 µM and the EC90 came to 3.8 µM.
Consider `Cc1ccc(/C=C/C(=O)N/N=C/c2ccc(C)cc2)cc1`, for which, in data set [3], the EC50 is more than 359 µM and the EC90 was more than 359 µM.
With `CCOc1ccc(/C=N/NC(=O)/C=C/c2ccc(C)cc2)cc1OCC`, in data set [1], the CC50 at 120 h was more than 284 µM. For the same molecule, in data set [2], the selectivity ratio was more than 2.5. In addition, in data set [3], the concentration giving a half-maximal response (EC50) is 113 µM and the EC90 was more than 284 µM.
As for `CC(C)(C)c1ccc([C@@H]2C[C@H]2C(=O)N/N=C/c2ccc(C(F)(F)F)cc2)cc1`, the CC50 at 120 h in data set [1] was 30 µM. The selectivity ratio in data set [2] came to 2.1. Moreover, in data set [3], the EC50 was found to be 14 µM and the EC90 stood at 19 µM.
In the case of `CC(C)(C)c1ccc(CCC(=O)N/N=C/c2ccc(O)cc2)cc1`, the EC50 in data set [3] turned out to be 36.4 µM.
Turning to `O=C(N/N=C/c1ccc(O)cc1)[C@@H]1C[C@H]1c1ccccc1`, in data set [1], the CC50 at 120 h turned out to be 15 µM. In data set [2], the selectivity ratio came out at 2.3. Moreover, in data set [3], the EC50 is 6.4 µM and the EC90 stood at 8.7 µM.
For the molecule `O=C(CCc1ccccc1)N/N=C/c1ccc(O)cc1`, in data set [3], the EC50 is more than 373 µM and the EC90 is more than 373 µM.
`COc1ccc(/C(C)=N/NC(=O)/C=C/c2ccc(C(C)(C)C)cc2)cc1OC`: in data set [3], the EC50 was more than 263 µM and the EC90 was more than 263 µM.
Take `CC(C)(C)c1ccc(/C=C/C(=O)N/N=C/c2ccc(C(C)(C)C)cc2)cc1`: in data set [3], the EC50 was more than 276 µM and the EC90 was more than 276 µM.
Turning to `C/C(=N\NC(=O)/C=C/c1ccc(C(C)(C)C)cc1)c1ccc(Cl)cc1`, in data set [3], the concentration giving a half-maximal response (EC50) is more than 282 µM and the EC90 is more than 282 µM.
In the case of `C/C(=N\NC(=O)/C=C/c1ccc(C(C)(C)C)cc1)c1ccc(-c2ccccc2)cc1`, in data set [3], the concentration giving a half-maximal response (EC50) was more than 252 µM and the EC90 was more than 252 µM.
As for `Cc1ccc(/C=N/NC(=O)CCc2ccc(C(C)(C)C)cc2)cc1`, in data set [3], the EC50 is more than 100 µM and the EC90 was more than 100 µM.
For the molecule `COc1ccc(/C=N/NC(=O)/C=C/c2ccc(C(C)(C)C)cc2)cc1`, in data set [1], the CC50 at 120 h turned out to be 117 µM. The selectivity ratio in data set [2] came to 19.8. Moreover, in data set [3], the EC50 came to 5.9 µM and the EC90 was determined as 38.8 µM.
On the same counts, the results for `Cc1ccc(/C=N/NC(=O)/C=C/c2ccccc2)cc1` are 84.4 µM, 0.9, 93.3 µM and more than 284 µM.
On the same counts, the results for `CCOc1ccc(/C=N/NC(=O)[C@@H]2C[C@H]2c2ccc(C(C)(C)C)cc2)cc1OCC` are 72 µM, 14, 5 µM and 6.4 µM.
For the molecule `Cc1ccc(/C=N/NC(=O)CCc2ccccc2)cc1`, in data set [3], the EC50 is more than 375 µM and the EC90 was more than 375 µM.
On to `O=C(/C=C/c1ccccc1)NCc1ccc(C(F)(F)F)cc1`, for which, in data set [3], the EC50 is more than 246 µM and the EC90 was more than 246 µM.
For the molecule `C/C(=N\NC(=O)/C=C/c1ccc(C(C)(C)C)cc1)c1cnccn1`, the CC50 at 120 h in data set [1] is more than 310 µM. For the same molecule, the selectivity ratio in data set [2] was 1.2. In data set [3], the EC50 was found to be 103 µM and the EC90 amounted to 122 µM.
Consider `CCN(CC)CCCC(C)Nc1ccnc2cc(Cl)ccc12` (centres undefined) [CHLOROQUINE], for which the CC50 at 120 h in data set [1] worked out at 89 µM. For the same molecule, in data set [3], the EC90 is 21 µM.
